Compounds with a hit are over-represented: about 4.1% of the library has one in this group of screens.
MC4R ag barr – activates human MC4R beta-arrestin recruitment. hit rate 0.98% among 360,000. U2OS MC4R beta-arrestin complementation, luminescence; percent of melanotan II response, DMSO zero. activation, % at 8.9 µM;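 active means activation above a per-plate cutoff, the mean activation of sample wells on that plate plus 3 SD, cut at about 8% in these data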
Target sequence (P32245 whole entry, looked up): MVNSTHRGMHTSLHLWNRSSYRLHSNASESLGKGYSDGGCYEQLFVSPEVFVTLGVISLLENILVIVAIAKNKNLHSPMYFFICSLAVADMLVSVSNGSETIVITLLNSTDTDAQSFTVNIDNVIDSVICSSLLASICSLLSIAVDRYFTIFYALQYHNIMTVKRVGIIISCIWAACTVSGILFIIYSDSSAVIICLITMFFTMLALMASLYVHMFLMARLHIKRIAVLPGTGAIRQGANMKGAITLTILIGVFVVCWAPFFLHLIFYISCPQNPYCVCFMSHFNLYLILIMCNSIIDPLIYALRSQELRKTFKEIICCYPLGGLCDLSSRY
MPTP inh – inhibitors of mitochondrial permeability transition pore; isolated mouse mitochondria, Ca2+ swelling absorbance, 30 min; inhibition, % at 10 µM; AID 602449; hit rate 1.4% among 360,000;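 active means inhibition of 50% or more, scaled per plate between neutral and stimulator controls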;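 further: 0% = DMSO wells given calcium and 100% = 1 mM EGTA wells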
MC4R antagonist – human MC4R antagonism in cAMP assay; inhibition, % at 6.5 µM; P32245; hit rate 0.48% among 360,000; AID 540295; MC4R-expressing cells, MTII-stimulated cAMP, LANCE TR-FRET;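 active means inhibition above its plate's cutoff, the mean of tested wells on that plate plus 3 SD, cut at about 29% in these data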;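 further: 0% = Melanotan II alone and 100% = Melanotan II plus saturating MCL0020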
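Assay system: U2OS cells stably expressing human melanocortin 4 receptor (MC4R) / Dosing: 6.5 µM / Timing: compound 30 min, challenge 1 h, detection 1 h / Measured by: Eu-cAMP/anti-cAMP TR-FRET, emission 671 nm / Replicates: singlicate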
ATG4B inh – ATG4B (human) cysteine protease inhibition | AID 504462 | inhibition, % at 8.33 µM | Q9Y4P1 | ATG4B cleavage of LC3-PLA2, NBD-HPC fluorescence, 1 h | hit rate 0.51% among 340,000; in the data active means inhibition above about 40%
SMARCA2 activ – activators of SMARCA2 function; MG213 cells, MMTV-luciferase reporter, dexamethasone, overnight; activation, % at 9.1 µM; hit rate 1% among 370,000; in the data active means activation above about 7.8%;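 further: 0% = vehicle wells and 100% = reference activator wells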
MC4R barr ag – human MC4R beta-arrestin agonism confirmation; shares compounds with MC4R ag barr; U2OS MC4R beta-arrestin recruitment, luminescence; scaled DMSO 0%, Melanotan II 100%; activation, % at 8.9 µM; hit rate 31% among 2,400; AID 602192;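 active means mean activation across replicates above the hit cutoff set in the earlier primary screen, cut at about 8% in these data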
MOR-DOR barr ag – activates mu-delta opioid heterodimer, MC4R agonist counter-screen; shares compounds with MC4R ag barr; U2OS PathHunter beta-arrestin, beta-gal luminescence; percent of deltorphin B response, DMSO zero; activation, % at 9.2 µM; hit rate 5.8% among 2,400; AID 602194;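 active means mean activation across replicates exceeds the hit threshold derived in the earlier primary screen, cut at about 18% in these data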;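 further: 100% = deltorphin B at 0.9 µM final and 0% = DMSO alone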
Starred values were filed as active, the others as inactive; / = no result given.

SMILES	MC4R ag barr	MPTP inh	MC4R antagonist	ATG4B inh	SMARCA2 activ	MC4R barr ag	MOR-DOR barr ag
Cc1nc(NC(=O)c2cc3ccccc3o2)ccc1Br	11*	1	0	8	0	0	3
Cc1cc(C)n(C(=O)/C(C#N)=N\Nc2ccccc2[N+](=O)[O-])n1	2	2	3	-1	-3	/	/
COc1ccc(C[C@H]2CN3C(=NC[C@@H]3Cc3ccc(O)cc3)N2CCNC(=O)c2ccc(C)c(Br)c2)cc1	-1	1	4	-21	0	/	/
Cc1ccc(OCC(=O)NC(=S)Nc2cccc(NC(=O)c3ccccc3Cl)c2)cc1	15*	1	1	7	-1	6	4
COC(=O)[C@]12C[C@H](CC(=O)NCc3ccc(OC)c(OC)c3)C(=O)N(CCC3=CCCCC3)C1=C[C@H](C(C)C)O[C@@H]2C1CC1	/	/	/	/	-4	/	/
O=c1[nH]c(/C=C/c2cccc3ccccc23)nc2ccccc12	16*	0	1	-8	3	2	2
Cc1ccc(C(=O)Nc2ncc(C)s2)o1	0	1	15	-4	4	/	/
CN1/C(=C\C=O)C(C)(C)c2ccccc21	-2	1	2	-12	1	/	/
Cc1ccc(N=Nc2ccc(O)c3ncccc23)cc1	11*	2	16	-9	4	-1	0
Cc1ccc(C(C)C)c(OCCn2ccnc2C)c1	0	1	1	-5	-1	/	/
COc1ccc(Cc2nnc(NC(=O)Nc3ccccc3F)s2)cc1OC	14*	1	-2	-11	-1	4	6
CC(=O)c1cccc(-c2cnc3c(NC=O)cc(-c4ccc(F)cc4)cn23)c1	14*	2	5	/	5	15*	4
Cc1ccc(CSCC(=O)N/N=C/c2ccc(OCC(=O)Nc3ccc(C)cc3)cc2)cc1	16*	0	4	-1	-2	4	5
COc1ccc(C(=O)c2[nH]c(N)c(C(=O)c3c[nH]c4ccccc34)c2-c2ccc(OC)cc2)cc1	/	/	/	/	2	/	/
COC(=O)[C@H]1C[C@@]2(C)c3ccccc3N(C(=O)OC(C)(C)C)[C@H]2N1C(=O)OC(C)(C)C	/	/	/	/	2	/	/
COC(=O)CC[C@@H](/C=C/C(=O)OC(C)(C)C)Sc1ccc(C(C)(C)C)cc1	/	/	/	/	-1	/	/
Cc1nc2c(C#N)c(C)[nH]n2c(=O)c1Cc1ccccc1	-1	0	15	10	0	/	/
Cc1ccc(NC(=O)Cn2c(O)c(N=NC(=O)c3cc4ccccc4cc3O)c3ccccc32)cc1	12*	0	3	4	-1	8	41*
CC(C)[C@H](NC(=O)[C@H](C)NC(=O)OC(C)(C)C)C(=O)N1CCC2CCN(Cc3ccccc3)CC21 (some centres undefined)	/	/	/	/	-5	/	/
CCN(CC)c1ccc2cc(C(=O)NCc3ccc(F)cc3)c(=N)oc2c1	13*	0	22	/	3	1	7
COc1ccccc1CCn1cnc(-c2ccc(F)cc2F)c1CC(C)C	/	/	/	/	-7	/	/
O=C(CCCCCn1c(=S)[nH]c2ccccc2c1=O)NCc1ccc2c(c1)OCO2	10*	5	15	-6	-3	2	2
CC[C@H](C(=O)Nc1ccccc1N1CCCC1)c1ccccc1	/	/	/	/	0	/	/
Cc1ccc(F)cc1NC(=O)CCC(=O)c1cccs1	-1	0	9	3	-1	/	/
c1ccc2c(c1)oc1c(Nc3ccc4c(c3)OCO4)ncnc12	11*	8	-2	-1	0	2	8
SMILES	MC4R ag barr	MPTP inh	MC4R antagonist	ATG4B inh	SMARCA2 activ	MC4R barr ag	MOR-DOR barr ag
Cc1c(P(=S)(c2ccccc2)c2ccccc2)[n+]2ccccc2n1C/C=C/c1ccccc1	15*	0	15	/	-7	6	37*
CCCCNC(=O)C[C@H]1C[C@@]2(C(=O)OC)C(=C[C@H](COCc3ccccc3)O[C@@H]2C)N(Cc2ccco2)C1=O	/	/	/	/	-3	/	/
CN1C(=O)SC(Nc2ccccc2)C1=O (centres undefined)	0	0	-2	-1	-1	/	/
C/C(=N/NC(=O)C1COc2ccccc2O1)c1ccc(Br)s1 (centres undefined)	13*	-1	2	-3	3	1	6
CCC(C)(C)c1ccc(OCCCC[n+]2ccccc2)c(C(C)(C)CC)c1	12*	6	13	/	-7	12*	6
COc1ccc(-c2cc(-c3ccccc3)nc(Cl)n2)cc1OC	13*	2	-3	2	-3	7	5
CC(C)c1c(C(=O)N/N=C/c2ccc(OCc3ccccc3)cc2)nnn1-c1nonc1N	14*	1	-1	8	-5	4	6
O=C(OCC(=O)N1CCN(C(=O)c2ccco2)CC1)c1cc(-c2ccc(Cl)c(Cl)c2Cl)nc2ccccc12	11*	2	-2	3	3	5	3
COc1ccc(Nc2cc(C(=O)NCCCN3CCN(C)CC3)c3ccccc3n2)cc1OC	-1	1	0	-9	1	/	/
O=C(OCc1cn(Cc2ccc(F)cc2)nn1)N1CCOCC1	/	/	/	/	-1	/	/
O=C(NCCc1ccccc1)[C@@H]1CC=C[C@@H]2CCN(Cc3ccc(Cl)c(Cl)c3)C(=O)[C@@H]21	12*	-1	-3	24	0	9.3*	8
COc1nc(OC)nc(N2CCC(C(=O)NCc3cccc(OC)c3OC)CC2)n1	/	/	/	/	8	/	/
O=c1c(-c2ccco2)nc2ccccc2n1C(c1ccccn1)c1nc2ccccc2[nH]1 (centres undefined)	/	2	/	/	-6	/	/
COc1ccccc1-c1cn[nH]c1-c1ccc(OCc2ccc([N+](=O)[O-])cc2)cc1O	15*	16	9	-3	-3	6	7
Cc1ccc(NC(=O)c2ccc(-c3nn(C)c(=O)c4ccccc34)cc2)cc1	22*	5	10	-7	-5	-1	2
COC(=O)[C@H](C)NC(=O)Nc1cccc(C(F)(F)F)c1	-1	-3	12	5	-3	/	/
N/C(=N\OC(=O)c1cccs1)C1(c2ccc(Cl)cc2Cl)CC1	0	-2	2	4	-1	/	/
Cc1ccc(NC(=O)c2ccccc2)cc1	-1	2	-4	-12	4	/	/
COc1ccc(NC(=O)CN(C)C(=O)/C=C/c2ccc(S(=O)(=O)N3CCCCCC3)cc2)cc1	30*	-1	0	-1	-1	11*	2
O=C(O)c1ccc(-n2ccnc2)c([N+](=O)[O-])c1	-1	0	6	1	-1	/	/
COCCCN1CCN(C2Cc3ccccc3Sc3ccc(Cl)cc32)CC1 (centres undefined)	13*	-3	3	30	-4	1	11
Cc1ncoc1C(=O)NC1CCCc2c1cnn2-c1cc(F)cc(F)c1 (centres undefined)	-2	3	5	/	2	/	/

Source: PubChem BioAssay (several laboratories)
